Measurements as given in ChEMBL document CHEMBL4689842, “EUbOPEN Chemogenomics Library wave 1” (2021).

How the values were obtained:
Assay type in all cases: toxicity, cell-based
HEK-293T = test: Incucyte cell viability with HEK293T; settings: human, 10 µM, compound concentration 10 uM; note: filed as whole numbers so only -1 and 0 and 1 occur
Fibroblast = test: Multiplex assay against human fibroblast
Method in brief: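 Live cells were stained at seeding with Hoechst33342, BioTracker Green Microtubule Cytoskeleton Dye, MitoTracker Red and Annexin V Alexa Fluor 680, then imaged on a CQ1 microscope at 37°C and 5% CO2 after compound addition. CellPathfinder machine-learning gating split cells into Hoechst high-intensity objects or normal cells. Normal cells were split into healthy, pyknosed or fragmented nuclei, and pyknosed cells into mitotic or apoptotic. Tubulin, mitochondrial-mass and membrane-permeability phenotypes are per cents of healthy-nucleus cells.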

U2OS = test: Incucyte cell viability with U2OS; settings: human, 10 µM, compound concentration 10 uM; note: filed as whole numbers so only -1 and 0 and 1 occur
[1] = 0 h, replicate number 1, timepoint 0 hours
[2] = 12 h, replicate number 1, timepoint 12 hours
[3] = 18 h, replicate number 1, timepoint 18 hours
[4] = 24 h, replicate number 1, timepoint 24 hours
[5] = 12 h, 1 µM, compound concentration 1 uM, replicate 1
[6] = 12 h, 1 µM, compound concentration 1 uM, replicate 2
[7] = 12 h, 10 µM, compound concentration 10 uM, replicate 1
[8] = 12 h, 10 µM, compound concentration 10 uM, replicate 2
[9] = 24 h, 1 µM, compound concentration 1 uM, replicate 1
[10] = 24 h, 1 µM, compound concentration 1 uM, replicate 2
[11] = 24 h, 10 µM, compound concentration 10 uM, replicate 1
[12] = 24 h, 10 µM, compound concentration 10 uM, replicate 2
[13] = 48 h, 1 µM, compound concentration 1 uM, replicate 1
[14] = 48 h, 1 µM, compound concentration 1 uM, replicate 2
[15] = 48 h, 10 µM, compound concentration 10 uM, replicate 1
[16] = 48 h, 10 µM, compound concentration 10 uM, replicate 2

Compound: CCCn1c(=O)c2[nH]c(C34CC5CC(CC3C5)C4)nc2n(CCC)c1=O [ROLOFYLLINE]
- Growth Rate (HEK-293T; [1]): 0
- Growth Rate (HEK-293T; 6 h, replicate number 1, timepoint 6 hours): 0
- Growth Rate (HEK-293T; [2]): 0
- Growth Rate (HEK-293T; [3]): 0
- Growth Rate (HEK-293T; [4]): 0
- Population Apoptotic (%) (Fibroblast; [5]): 67%
- Population Fragmented Nuclei (%) (Fibroblast; [5]): 13%
- Population Healthy Nuclei (%) (Fibroblast; [5]): 55%
- Population Hoechst High Intensity Objects (%) (Fibroblast; [5]): 9%
- Population Membrane Permeable-Phenotype (%) (Fibroblast; [5]): 24%
- Population Mitochondria Different-Phenotype (%) (Fibroblast; [5]): 10%
- Population Mitotic Cells (%) (Fibroblast; [5]): 32%
- Population Normal (%) (Fibroblast; [5]): 90%
- Population Pyknosed Nuclei (%) (Fibroblast; [5]): 31%
- Population Tubulin-Different-Phenotype (%) (Fibroblast; [5]): 63%
- Total Cell Count (Fibroblast; [5]): 98
- Population Apoptotic (%) (Fibroblast; [6]): 71%
- Population Fragmented Nuclei (%) (Fibroblast; [6]): 4%
- Population Healthy Nuclei (%) (Fibroblast; [6]): 88%
- Population Hoechst High Intensity Objects (%) (Fibroblast; [6]): 3%
- Population Membrane Permeable-Phenotype (%) (Fibroblast; [6]): 12%
- Population Mitochondria Different-Phenotype (%) (Fibroblast; [6]): 15%
- Population Mitotic Cells (%) (Fibroblast; [6]): 28%
- Population Normal (%) (Fibroblast; [6]): 96%
- Population Pyknosed Nuclei (%) (Fibroblast; [6]): 7%
- Population Tubulin-Different-Phenotype (%) (Fibroblast; [6]): 20%
- Total Cell Count (Fibroblast; [6]): 81
- Population Apoptotic (%) (Fibroblast; [7]): 46%
- Population Fragmented Nuclei (%) (Fibroblast; [7]): 13%
- Population Healthy Nuclei (%) (Fibroblast; [7]): 42%
- Population Hoechst High Intensity Objects (%) (Fibroblast; [7]): 13%
- Population Membrane Permeable-Phenotype (%) (Fibroblast; [7]): 23%
- Population Mitochondria Different-Phenotype (%) (Fibroblast; [7]): 37%
- Population Mitotic Cells (%) (Fibroblast; [7]): 53%
- Population Normal (%) (Fibroblast; [7]): 86%
- Population Pyknosed Nuclei (%) (Fibroblast; [7]): 43%
- Population Tubulin-Different-Phenotype (%) (Fibroblast; [7]): 88%
- Total Cell Count (Fibroblast; [7]): 137
- Population Apoptotic (%) (Fibroblast; [8]): 55%
- Population Healthy Nuclei (%) (Fibroblast; [8]): 74%
- Population Hoechst High Intensity Objects (%) (Fibroblast; [8]): 3%
- Population Membrane Permeable-Phenotype (%) (Fibroblast; [8]): 46%
- Population Mitochondria Different-Phenotype (%) (Fibroblast; [8]): 73%
- Population Mitotic Cells (%) (Fibroblast; [8]): 44%
- Population Normal (%) (Fibroblast; [8]): 96%
- Population Pyknosed Nuclei (%) (Fibroblast; [8]): 12%
- Population Tubulin-Different-Phenotype (%) (Fibroblast; [8]): 100%
- Total Cell Count (Fibroblast; [8]): 99
- Population Apoptotic (%) (Fibroblast; [9]): 31%
- Population Fragmented Nuclei (%) (Fibroblast; [9]): 20%
- Population Healthy Nuclei (%) (Fibroblast; [9]): 56%
- Population Hoechst High Intensity Objects (%) (Fibroblast; [9]): 13%
- Population Membrane Permeable-Phenotype (%) (Fibroblast; [9]): 39%
- Population Mitochondria Different-Phenotype (%) (Fibroblast; [9]): 9%
- Population Mitotic Cells (%) (Fibroblast; [9]): 68%
- Population Normal (%) (Fibroblast; [9]): 86%
- Population Pyknosed Nuclei (%) (Fibroblast; [9]): 23%
- Population Tubulin-Different-Phenotype (%) (Fibroblast; [9]): 73%
- Total Cell Count (Fibroblast; [9]): 109
- Population Apoptotic (%) (Fibroblast; [10]): 40%
- Population Fragmented Nuclei (%) (Fibroblast; [10]): 7%
- Population Healthy Nuclei (%) (Fibroblast; [10]): 88%
- Population Hoechst High Intensity Objects (%) (Fibroblast; [10]): 5%
- Population Membrane Permeable-Phenotype (%) (Fibroblast; [10]): 6%
- Population Mitochondria Different-Phenotype (%) (Fibroblast; [10]): 11%
- Population Mitotic Cells (%) (Fibroblast; [10]): 60%
- Population Normal (%) (Fibroblast; [10]): 94%
- Population Pyknosed Nuclei (%) (Fibroblast; [10]): 4%
- Population Tubulin-Different-Phenotype (%) (Fibroblast; [10]): 15%
- Total Cell Count (Fibroblast; [10]): 83
- Population Apoptotic (%) (Fibroblast; [11]): 36%
- Population Fragmented Nuclei (%) (Fibroblast; [11]): 17%
- Population Healthy Nuclei (%) (Fibroblast; [11]): 43%
- Population Hoechst High Intensity Objects (%) (Fibroblast; [11]): 13%
- Population Membrane Permeable-Phenotype (%) (Fibroblast; [11]): 31%
- Population Mitochondria Different-Phenotype (%) (Fibroblast; [11]): 39%
- Population Mitotic Cells (%) (Fibroblast; [11]): 63%
- Population Normal (%) (Fibroblast; [11]): 86%
- Population Pyknosed Nuclei (%) (Fibroblast; [11]): 39%
- Population Tubulin-Different-Phenotype (%) (Fibroblast; [11]): 87%
- Total Cell Count (Fibroblast; [11]): 128
- Population Apoptotic (%) (Fibroblast; [12]): 56%
- Population Fragmented Nuclei (%) (Fibroblast; [12]): 9%
- Population Healthy Nuclei (%) (Fibroblast; [12]): 58%
- Population Hoechst High Intensity Objects (%) (Fibroblast; [12]): 5%
- Population Membrane Permeable-Phenotype (%) (Fibroblast; [12]): 41%
- Population Mitochondria Different-Phenotype (%) (Fibroblast; [12]): 81%
- Population Mitotic Cells (%) (Fibroblast; [12]): 43%
- Population Normal (%) (Fibroblast; [12]): 94%
- Population Pyknosed Nuclei (%) (Fibroblast; [12]): 31%
- Population Tubulin-Different-Phenotype (%) (Fibroblast; [12]): 100%
- Total Cell Count (Fibroblast; [12]): 120
- Population Apoptotic (%) (Fibroblast; [13]): 31%
- Population Fragmented Nuclei (%) (Fibroblast; [13]): 28%
- Population Healthy Nuclei (%) (Fibroblast; [13]): 55%
- Population Hoechst High Intensity Objects (%) (Fibroblast; [13]): 14%
- Population Membrane Permeable-Phenotype (%) (Fibroblast; [13]): 23%
- Population Mitochondria Different-Phenotype (%) (Fibroblast; [13]): 3%
- Population Mitotic Cells (%) (Fibroblast; [13]): 68%
- Population Normal (%) (Fibroblast; [13]): 85%
- Population Pyknosed Nuclei (%) (Fibroblast; [13]): 15%
- Population Tubulin-Different-Phenotype (%) (Fibroblast; [13]): 58%
- Total Cell Count (Fibroblast; [13]): 118
- Population Apoptotic (%) (Fibroblast; [14]): 0%
- Population Fragmented Nuclei (%) (Fibroblast; [14]): 25%
- Population Healthy Nuclei (%) (Fibroblast; [14]): 73%
- Population Hoechst High Intensity Objects (%) (Fibroblast; [14]): 13%
- Population Membrane Permeable-Phenotype (%) (Fibroblast; [14]): 34%
- Population Mitochondria Different-Phenotype (%) (Fibroblast; [14]): 5%
- Population Mitotic Cells (%) (Fibroblast; [14]): 100%
- Population Normal (%) (Fibroblast; [14]): 86%
- Population Pyknosed Nuclei (%) (Fibroblast; [14]): 1%
- Population Tubulin-Different-Phenotype (%) (Fibroblast; [14]): 70%
- Total Cell Count (Fibroblast; [14]): 87
- Population Apoptotic (%) (Fibroblast; [15]): 62%
- Population Fragmented Nuclei (%) (Fibroblast; [15]): 31%
- Population Healthy Nuclei (%) (Fibroblast; [15]): 46%
- Population Hoechst High Intensity Objects (%) (Fibroblast; [15]): 17%
- Population Membrane Permeable-Phenotype (%) (Fibroblast; [15]): 26%
- Population Mitochondria Different-Phenotype (%) (Fibroblast; [15]): 51%
- Population Mitotic Cells (%) (Fibroblast; [15]): 37%
- Population Normal (%) (Fibroblast; [15]): 82%
- Population Pyknosed Nuclei (%) (Fibroblast; [15]): 21%
- Population Tubulin-Different-Phenotype (%) (Fibroblast; [15]): 86%
- Total Cell Count (Fibroblast; [15]): 134
- Population Apoptotic (%) (Fibroblast; [16]): 50%
- Population Fragmented Nuclei (%) (Fibroblast; [16]): 37%
- Population Healthy Nuclei (%) (Fibroblast; [16]): 57%
- Population Hoechst High Intensity Objects (%) (Fibroblast; [16]): 50%
- Population Membrane Permeable-Phenotype (%) (Fibroblast; [16]): 21%
- Population Mitochondria Different-Phenotype (%) (Fibroblast; [16]): 34%
- Population Mitotic Cells (%) (Fibroblast; [16]): 50%
- Population Normal (%) (Fibroblast; [16]): 50%
- Population Pyknosed Nuclei (%) (Fibroblast; [16]): 5%
- Population Tubulin-Different-Phenotype (%) (Fibroblast; [16]): 82%
- Total Cell Count (Fibroblast; [16]): 160
- Growth Rate (U2OS; [1]): 1
- Growth Rate (U2OS; 0 h, replicate number 2, timepoint 0 hours): 0
- Growth Rate (U2OS; 6 h, replicate number 2, timepoint 6 hours): 1
- Growth Rate (U2OS; [2]): 1
- Growth Rate (U2OS; [3]): 1
- Growth Rate (U2OS; [4]): 1
